Many of the other results were omitted from the sample, so hits are more common in it than they were.
KDM4C inh: inhibitors of GASC-1 (KDM4C) histone demethylase, primary screen, biochemical, single concentration HTS | hit rate 0.15% among 96,000 | inhibition, % at 12.5 µM | GST-KDM4C 2-372, H3K9me3 peptide, LANCE TR-FRET | Lysine-specific demethylase 4C (Homo sapiens), Q9H3R0;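 active = mean replicate inhibition above about 25%, with at least 55% of replicates also reaching it, limit read from the data, passing the limit was not always enough; inconclusive = only one of those two conditions met; inactive = neither condition met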
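Material: N-terminal GST-fused human GASC-1 (KDM4C) fragment, residues 2-372. Input: 10 nM enzyme. Incubation: enzyme reaction 30 min, then detection 60 min, both room temperature. Doses: one test concentration per compound. Read-out basis: inhibition from TR-FRET ratio decrease. Detection: LANCE TR-FRET, excitation 340 nm, emissions 618 and 671 nm.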
T cruzi growth-1: T. cruzi intracellular proliferation inhibitors, primary screen, cell-based, beta-gal Tulahuen parasites, NIH3T3 host, luminescence. T. cruzi beta-gal in NIH3T3, GalScreen luminescence, 90 h. inhibition, % at 8.34 µM. hit rate 5.9% among 77,000. AID 624255, 2012;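 active = mean inhibition above about 93%, with at least 55% of replicates each passing it, limit read from the data, passing the limit was not always enough; inconclusive = only one of those two conditions holds; inactive = neither condition holds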
IDH1 mut inh: inhibitors of IDH1 R132H reductase, primary screen, biochemical, plate reader, single point. Isocitrate dehydrogenase [NADP] cytoplasmic (Homo sapiens), O75874. diaphorase/resazurin fluorescence, 60 min. inhibition, % at 10 µM. hit rate 0.18% among 70,000; in the data active = inhibition above about 34%; inconclusive = no clear call, values can overlap the other calls; inactive = below about 11%;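 note: 0% = DMSO and 100% = no enzyme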
Target sequence (O75874 whole entry R132H): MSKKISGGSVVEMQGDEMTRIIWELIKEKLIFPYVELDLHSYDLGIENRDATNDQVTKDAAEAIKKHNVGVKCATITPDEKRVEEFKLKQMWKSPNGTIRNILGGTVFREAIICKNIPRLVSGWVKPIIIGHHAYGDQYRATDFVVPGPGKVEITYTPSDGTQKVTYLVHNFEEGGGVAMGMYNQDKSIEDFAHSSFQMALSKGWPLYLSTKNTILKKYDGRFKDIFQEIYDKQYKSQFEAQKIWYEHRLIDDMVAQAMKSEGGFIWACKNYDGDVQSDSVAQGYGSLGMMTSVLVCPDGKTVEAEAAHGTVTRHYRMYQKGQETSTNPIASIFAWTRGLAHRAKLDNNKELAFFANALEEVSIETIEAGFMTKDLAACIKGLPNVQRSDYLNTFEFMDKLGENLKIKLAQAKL
T cruzi growth-2: T. cruzi intracellular proliferation inhibitors, confirmation, cell-based, NIH3T3 host, beta-gal parasite, luminescence, cherry-pick. shares compounds with T cruzi growth-1. T. cruzi beta-gal in NIH3T3, GalScreen luminescence, 90 h. inhibition, % at 8.35 µM. hit rate 72% among 5,600;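 active = mean replicate inhibition above about 95% and at least 55% of replicates individually reaching it, limit read from the data; inconclusive = only one of the two criteria is met; inactive = neither criterion is met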
T cruzi growth-3: inhibitors of intracellular T. cruzi replication, confirmation, NIH3T3 host cells, beta-gal parasites, cherry-pick, set 2; shares compounds with T cruzi growth-1; T. cruzi beta-gal in NIH3T3, GalScreen luminescence, 90 h; inhibition, % at 2.09 µM; hit rate 21% among 5,600;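 active = mean inhibition above about 95%, with at least 55% of replicates also reaching it, limit read from the data; inconclusive = meets just one of the two conditions; inactive = meets neither condition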;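 note: plate controls were neutral control median for no effect and positive control median for full effect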
3T3 cytotox: cytotoxicity in mouse NIH/3T3 fibroblasts, confirmation, cytotoxicity control for T. cruzi proliferation inhibitor project, cell-based, cherry-pick, single point. hit rate 14% among 5,600. shares compounds with T cruzi growth-1. AID 651742, 2012. cytotoxicity (signal decrease), % at 8.35 µM. NIH/3T3 viability, CellTiter-Glo ATP luminescence, 90 h;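 active = mean signal decrease across replicates above about 35% based on untreated-well scatter, with enough replicates individually passing, limit read from the data; inconclusive = no rule stated though some were filed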;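 note: 0% = median of neutral control wells and 100% = median of positive control wells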
3T3 cytotox 2: NIH/3T3 fibroblast cytotoxicity, confirmation, cytotoxicity control, cell-based, cherry-pick, single point, set 2. hit rate 56% among 5,600. shares compounds with T cruzi growth-1. inhibition, % at 24.9 µM. NIH/3T3 viability, CellTiter-Glo ATP luminescence, 90 h;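 active = mean loss of cell viability signal at or above a set limit, and enough replicates individually reaching it; inconclusive = meets only the mean limit or only the replicate share; inactive = meets neither condition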;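 note: 0% = median of neutral control wells and 100% = median of positive control wells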
* marks the source's active call; other numbers are inactive results; u = inconclusive; x = not tested or not shown.

SMILES	KDM4C inh	T cruzi growth-1	IDH1 mut inh	T cruzi growth-2	T cruzi growth-3	3T3 cytotox	3T3 cytotox 2
c1ccc(N=C2SC(=NC3CCCCC3)C3=C2CCCC3)cc1	x	x	5	x	x	x	x
O=C(c1ccc(F)cc1)N1CCCCN2[C@@H](CO)[C@@H](c3ccc(C#CC4(O)CCCC4)cc3)[C@@H]2C1	0	u	x	80	4	-4	5
Cc1cc(Cl)c(S(=O)(=O)Nc2ccc(I)cc2)cc1OCC(N)=O	x	x	0	x	x	x	x
C[C@H](CO)N1C[C@H](C)[C@@H](CN(C)Cc2ccc3c(c2)OCO3)Oc2ncc(/C=C/c3ccccc3)cc2C1=O	7	92	-3	x	x	x	x
COC(=O)c1ccccc1NC(=O)C1CCCN(S(=O)(=O)c2ccc(Br)cc2)C1 (stereo not given)	x	x	0	x	x	x	x
COc1ccc(S(=O)(=O)N(C)C[C@H]2Oc3cc(-c4cccc(F)c4)ccc3S(=O)(=O)N([C@H](C)CO)C[C@H]2C)cc1	-2	x	1	x	x	x	x
C[C@@H]1CCCCO[C@@H](CN(C)C(=O)c2ccccc2)[C@H](C)CN([C@H](C)CO)C(=O)c2cc(NS(=O)(=O)c3ccc(Cl)cc3)ccc2O1	-2	98*	x	111*	32	21	-2
OC[C@@H]1[C@H](c2ccc(-c3cccc(F)c3)cc2)[C@H]2CN(CCC(F)(F)F)CCCCN12	-2	107*	x	99*	85	27	104*
COc1ccc(NC(=O)CC(C(=O)O)N(C)C)cc1 (stereo not given)	x	x	0	x	x	x	x
C[C@@H]1CN([C@H](C)CO)C(=O)c2cc(C#CCN(C)C)cnc2O[C@H]1CN(C)Cc1ccc(-c2ccccc2)cc1	0	109*	x	111*	116*	u	104*
C[C@H]1CN([C@@H](C)CO)S(=O)(=O)c2ccc(C#CC3CCCC3)cc2O[C@H]1CN(C)C(=O)c1cccc(F)c1	0	124*	3	94	94	-3	103*
Cc1ccc(NC(=O)CSc2c(C)n[nH]c2C)cc1Cl	x	x	0	x	x	x	x
COc1ccccc1-c1nnc(SCC(=O)c2ccc(NC(C)=O)cc2)o1	x	x	0	x	x	x	x
O=C(CCCCCC(=O)N/N=C/c1ccccn1)NO	x	x	0	x	x	x	x
C[C@@H]1CCCCO[C@@H](CN(C)Cc2ccc(Cl)c(Cl)c2)[C@@H](C)CN([C@@H](C)CO)C(=O)c2cc(NC(=O)Nc3ccc(F)cc3)ccc2O1	0	109*	x	u	109*	4	27
COc1cccc(C(=O)Nc2ccc3c(c2)OC[C@H](C)N(CCc2ccccc2)C[C@H](C)[C@@H](OC)CN(C)C3=O)c1	-2	116*	0	103*	77	-6	8
Cc1ccc(-c2cnc3c(c2)C(=O)N([C@@H](C)CO)C[C@H](C)[C@@H](CN(C)CC2CCCC2)O3)cc1	-2	103*	-1	108*	43	u	105*
CN(C)C(=O)c1cccc(-c2ccc([C@H]3[C@H]4CN(C(=O)C5CCCC5)CCCCN4[C@H]3CO)cc2)c1	x	4	x	x	x	x	x
COc1ccc(Cl)cc1NC(=O)CN(c1cccc(F)c1)S(C)(=O)=O	x	x	0	x	x	x	x
O=C(NCCCN1CCCC1=O)c1cc(-c2cccnc2)nc2ccc(Br)cc12	x	x	0	x	x	x	x
CCN(CC(=O)O)S(=O)(=O)c1ccc(OC)cc1	x	x	0	x	x	x	x
C[C@@H]1CN([C@H](C)CO)C(=O)c2cc(NC(=O)C3CCCCC3)ccc2O[C@@H]1CN(C)C(=O)Nc1ccc(C(F)(F)F)cc1	-4	-27	3	x	x	x	x
COC(=O)c1cc(-c2ccccc2)sc1NC(=S)NC(C)c1cc(OC)ccc1OC (stereo not given)	x	x	0	x	x	x	x
C[C@@H]1CCCCO[C@H](CN(C)Cc2ccc(C(F)(F)F)cc2)[C@H](C)CN([C@@H](C)CO)C(=O)c2cc(NC(=O)Nc3ccc(F)cc3)ccc2O1	0	100*	x	u	117*	18	30*
Cc1ccc(S(=O)(=O)NC(C)C(=O)Nc2cc([N+](=O)[O-])ccc2C)cc1 (stereo not given)	x	x	1	x	x	x	x
SMILES	KDM4C inh	T cruzi growth-1	IDH1 mut inh	T cruzi growth-2	T cruzi growth-3	3T3 cytotox	3T3 cytotox 2
CC(C)CC#Cc1ccc2c(c1)O[C@@H](CN(C)Cc1cccc(F)c1)[C@H](C)CN([C@H](C)CO)S2(=O)=O	0	50	0	x	x	x	x
C[C@H]1CN([C@@H](C)CO)S(=O)(=O)c2ccc(C#CC3CCCC3)cc2O[C@H]1CN(C)CC1CC1	0	u	0	94	78	48*	104*
CC(C)NC(=O)Nc1ccc2c(c1)C(=O)N([C@H](C)CO)C[C@H](C)[C@@H](CN(C)C(=O)Nc1ccc(C(F)(F)F)cc1)OCCCC[C@H](C)O2	-2	98*	x	98*	95	13	5
CC(C)C#Cc1ccc([C@H]2[C@H](CO)N3CCCCN(C(=O)c4ccc5c(c4)OCO5)C[C@@H]23)cc1	-1	70	x	x	x	x	x
Cc1ccc(S(=O)(=O)N(C)C[C@H]2OCCCC[C@@H](C)Oc3ccc(NC(=O)Cc4ccccc4)cc3C(=O)N([C@@H](C)CO)C[C@H]2C)cc1	-1	108*	x	106*	61	-19	-3
Cc1ccc(Nc2nc(Oc3ccc(=O)[nH]n3)nc(N3CCOCC3)n2)cc1	x	x	0	x	x	x	x
COc1cc(C(=O)O)cc(OC)c1O	x	x	-4	x	x	x	x
CCOC(=O)c1ccc(NC(=O)CN2c3cccc4cccc(c34)S2(=O)=O)cc1	x	x	0	x	x	x	x
C[C@H]1CN([C@@H](C)CO)C(=O)Cc2cc(NC(=O)C3CCCCC3)ccc2O[C@@H]1CN(C)CC1CC1	2	-7	0	x	x	x	x
C[C@@H]1CCCCO[C@H](CN(C)C(=O)C2CCCCC2)[C@@H](C)CN([C@@H](C)CO)C(=O)c2cc(NC(=O)Nc3ccc(F)cc3)ccc2O1	0	86	0	x	x	x	x
Cc1c(C(=O)OC(C)C)sc2ncn(CC(=O)Nc3ccccc3C(F)(F)F)c(=O)c12	x	x	0	x	x	x	x
N#Cc1cccc(-c2ccc3c(c2)[C@H]2[C@H](CCN2S(=O)(=O)c2cccc(F)c2)[C@@H](CO)N3)c1	-1	u	x	106*	48	46*	51*
C[C@@H]1CCCCO[C@H](CN(C)C(=O)C2CCCCC2)[C@H](C)CN([C@H](C)CO)C(=O)c2cc(NC(=O)Nc3cccc4ccccc34)ccc2O1	-1	117*	x	105*	113*	-28	-18
